This is a sample that favours compounds with a hit; in the whole collection about 3.7% have one here.
Dynein cargo inh: dynein cargo transport inhibition; 3617.4 mouse cells, GR-EGFP nuclear translocation imaging; test concentration mostly 20 µM; stimulated with dexamethasone, 1 µM; stronger effect = lower value; z-score, hits read low; actives 0.47% (n = 220,000); AID 1381;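 active = plate z-score of nuclear minus cytoplasmic receptor signal below a set negative limit, without overly bright fluorescence or cell loss, cut at about -3.5 in these data, passing the limit was not always enough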;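 also: z-score of nuclear minus cytoplasmic ring GR-EGFP intensity difference per well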
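Buffer or medium: tet-free medium with charcoal-stripped serum / Also added: dexamethasone agonist, 1.0 µM final, for 30 min / Timing: induction 48 h, compound 1 h, agonist 30 min / Measured by: high-content fluorescence imaging after fixation / Read-out: nuclear-to-cytoplasmic GR-EGFP distribution per well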
Mdm2-MdmX inh: human Mdm2/MdmX binding inhibition. O15151+Q00987. SaOS-2 split-luciferase Mdm2/MdmX complementation, luminescence. inhibition, % at 8 µM. actives 3% (n = 330,000). AID 485346;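 active = inhibition of at least 50% at 8 µM in the primary screen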
MDM2 E3 inh: Mdm2 E3 ligase (human) inhibition; Q00987; signal enhancement, % at 5 µM; cell-based MDM2 ubiquitination luciferase reporter, 2 h; 0 = plate control, 100 = twice control, blank-subtracted; actives 0.11% (n = 210,000); AID 1230;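 active = signal enhancement of 30% or more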;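 also: luminescence tracks abundance of the self-degrading MDM2-luciferase fusion protein; higher signal means inhibition of MDM2 E3 ligase activity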
Target sequence (Q00987 whole entry, looked up, the tested form may be a part): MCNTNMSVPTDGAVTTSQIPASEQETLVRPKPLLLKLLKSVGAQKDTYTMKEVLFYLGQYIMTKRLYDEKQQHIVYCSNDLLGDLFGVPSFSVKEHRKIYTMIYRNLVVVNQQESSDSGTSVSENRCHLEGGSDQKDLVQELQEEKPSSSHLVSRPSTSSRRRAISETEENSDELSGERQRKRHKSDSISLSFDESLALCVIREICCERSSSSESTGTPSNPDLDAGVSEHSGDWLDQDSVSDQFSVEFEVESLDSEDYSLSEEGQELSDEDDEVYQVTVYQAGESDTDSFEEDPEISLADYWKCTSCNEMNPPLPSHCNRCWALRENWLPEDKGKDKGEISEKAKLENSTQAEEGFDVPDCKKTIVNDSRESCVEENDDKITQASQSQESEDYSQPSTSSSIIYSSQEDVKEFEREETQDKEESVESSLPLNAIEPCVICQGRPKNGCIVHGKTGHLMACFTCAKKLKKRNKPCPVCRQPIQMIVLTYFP
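Buffer or medium: Cells held in DMEM | Assay system: Stable mammalian line carrying autodegrading MDM2–luciferase fusion reporter | Quantity: 2000 cells/well | Times: 4 h settle plus 2 h compound, 37 °C | Doses: One concentration, 5 µM, with 0.2% DMSO | Technique: Luminescence with SteadyLite reagent, 15 min at room temperature | Benchmarks: Plate controls and plate blanks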
CHOP UPR activ: apoptotic UPR (CHOP) activation | CHO-CHOP luciferase reporter, luminescence; percent of tunicamycin response over DMSO baseline | activation, % at 10 µM | actives 0.34% (n = 330,000);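 active = at 10 µM dose, activation of 40% or more, normalized to positive control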;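 also: 100% = tunicamycin at 10 µg/mL and 0% = DMSO alone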
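measured by = luciferase luminescence | assay system = CHO-CHOP cells, stable luciferase reporter of PERK-eIF2a-CHOP signalling | amount = 500 reporter cells seeded per well | timing = 6 h compound exposure at 37 °C after overnight seeding | controls = positive tunicamycin 10 µg/mL, negative DMSO alone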
B2AR ag: activates human beta-2 adrenergic receptor causing internalization; P07550; Am2.2-beta2AR cells, FAP receptor internalization, flow cytometry; response, % (concentration not given with the values); actives 0.43% (n = 340,000); AID 504454;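 active = response above a set limit, near 3 SD of response in nonfluorescent compounds, cut at about 42% in these data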
XBP1 UPR activ: adaptive UPR (XBP1) activation; CHO-XBP1 luciferase reporter, IRE1-XBP1 UPR activation, luminescence; percent of tunicamycin response, DMSO as zero; AID 463104; activation, % at 20 µM; actives 0.33% (n = 330,000);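 active = versus positive control, 20 µM dose yields 30% or more activation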;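 also: 100% = tunicamycin at 10 µg/mL and 0% = DMSO only wells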
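Signal: luciferase luminescence; Assay system: CHO-XBP1 luciferase reporter cells; Amount: one thousand reporter cells per well; Dosing: 20 µM single concentration, DMSO 1%; Benchmarks: high control tunicamycin 10 µg/mL final, low control DMSO vehicle only; Schedule: 6 h compound exposure at 37 °C, 5% CO2; Evaluation: percent activation relative to tunicamycin reference.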
CHOP UPR conf: apoptotic UPR (CHOP) activation, confirmed | CHO-CHOP cells, CHOP-luciferase reporter luminescence; percent of tunicamycin response, DMSO as zero | AID 463112 | activation, % at 10 µM | shares compounds with CHOP UPR activ | actives 64% (n = 1,000); in the data active = activation above about 33%;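 also: 0% = DMSO wells and 100% = tunicamycin 10 µg/mL wells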
Starred values were filed as active, the others as inactive; · = not tested or not shown.

SMILES | Dynein cargo inh | Mdm2-MdmX inh | MDM2 E3 inh | CHOP UPR activ | B2AR ag | XBP1 UPR activ | CHOP UPR conf
C[C@H](CO)N1C[C@H](C)[C@@H](CN(C)S(=O)(=O)c2cccs2)Oc2ccc(NC(=O)Nc3ccccc3)cc2C1=O | · | 16 | · | 1 | 14 | -3 | ·
Oc1c(Cl)cc(CN2CCCCC2)c2cccnc12 | · | 46 | · | 84* | 10 | 27 | 74*
COc1ccc(-c2nc(-c3ccccc3)nc(Cl)c2C#N)cc1 | -0.27 | -1 | -4 | 81* | 22 | 72* | 33*
Cc1ccc(C(=O)Oc2ccc(Cl)c3cccnc23)cc1[N+](=O)[O-] | -1 | 20 | 20 | 81* | -5 | 22 | 65*
COc1ccc(-c2cc(C(F)F)n3ncc(C(=O)n4ccnc4C)c3n2)cc1 | 0.022 | 37 | -1 | 131* | 48* | -4 | 135*
CC1(C)CC(=O)C(=Cc2cn(-c3ccccc3)nc2-c2ccc(Cl)cc2)C(=O)C1 | -0.84 | 37 | -18 | 288* | 19 | 27 | 221*
O=C1C(C2=NC(c3ccccn3)C3C(=O)N(c4ccc(OC(F)(F)F)cc4)C(=O)C23)=C(O)c2ccccc21 (stereo unspecified) | -0.49 | 14 | 10 | 42* | 1 | 17 | 9
COc1cc2c3nc4n(c(=O)c3n(CC(=O)NCC3CCCO3)c2cc1OC)CCS4 (stereo unspecified) | · | 22 | · | 1 | -13 | 7 | ·
O=[N+]([O-])c1cc(-c2nnc(C34CC5CC(CC(C5)C3)C4)o2)cc([N+](=O)[O-])c1 | 0.21 | 10 | 8 | 137* | -18 | 8 | 20
CC(C)CNC(=O)c1coc(=O)c(Br)c1 | -1.5 | 26 | -8 | 175* | -6 | -6 | 70*
O=C(O)CCN1C(=O)/C(=C/c2ccc(-c3nc4ccccc4s3)o2)SC1=S | -0.38 | -7 | -11 | 5 | 41 | 0 | ·
CC(C)(C)NC(=O)/C(=C/c1ccco1)c1ccccc1 | 0.33 | 11 | -19 | 1 | -11 | 6 | ·
O=C(CCS(=O)(=O)c1ccc(F)cc1)N1CCOCC1 | · | 21 | · | 0 | -1 | -3 | ·
Cn1c(=O)c2c(ncn2CC(=O)N/N=C/C=C/c2ccccc2[N+](=O)[O-])n(C)c1=O | 0.19 | 27 | -7 | 1 | · | -1 | ·
O=C(CC1SC(N2CCCCC2)=NC1=O)Nc1cccc(C(=O)Nc2ncccc2O)c1 (stereo unspecified) | · | 9 | · | 3 | 1 | -1 | ·
COC(=O)Cn1c(=NC(=O)c2ccc([N+](=O)[O-])s2)sc2cc(Br)ccc21 | -0.68 | 15 | -3 | 50* | · | 11 | 24
COc1ccccc1NC(=O)c1cnc(SCC(=O)NCC2CCCO2)n(C)c1=O (stereo unspecified) | · | -15 | · | 57* | 5 | -2 | 34*
Cc1cc(=O)c(C(=O)O)nn1-c1ccccc1C(F)(F)F | · | 5 | · | 0 | 4 | 0 | ·
O=C(COC(=O)Cn1[nH]c(=O)c2ccccc2c1=O)NNC(=O)c1ccccc1 | · | 12 | · | -1 | -8 | 0 | ·
O=C(COc1ccc(C(=O)NCCc2ccccc2)cc1)Nc1ccccc1 | -0.75 | -21 | -2 | 0 | -10 | -3 | ·
COc1cc(C(=O)Nc2ccc3nc4n(c(=O)c3c2)CCCCC4)cc(OC)c1OC | · | 48 | · | 0 | 6 | 4 | ·
CCN(CC)c1ccc(C(=O)OCc2cc(=O)oc3cc(O)ccc23)cc1 | 3.8 | 36 | -36 | 54* | 29 | 78* | 22
O=[N+]([O-])/C=C\c1ccc(N2CCOCC2)cc1 | · | 48 | · | 52* | 20 | -3 | 126*
Cc1cccc(-c2nc(CS(=O)CC(=O)NCCc3ccc(Cl)cc3)c(C)o2)c1 (stereo unspecified) | · | 5 | · | -1 | -1 | -3 | ·
Cc1ccc(C(=O)c2oc3ccccc3c2NC(=O)c2cc(-c3ccccc3O)n[nH]2)cc1 | 0.9 | 35 | -4 | 3 | -2 | 19 | ·
SMILES | Dynein cargo inh | Mdm2-MdmX inh | MDM2 E3 inh | CHOP UPR activ | B2AR ag | XBP1 UPR activ | CHOP UPR conf
CCOc1cc(-c2sc(Nc3ccccc3)n[n+]2C)ccc1OC | · | 18 | · | -3 | -4 | -1 | ·
CCc1ccc2nc3sc(C(=O)N4CCc5ccccc54)c(N)c3cc2c1 | -2.3 | 47 | -19 | 6 | · | 9 | ·
CC(Cc1ccc(O)c(O)c1)C(C)Cc1ccc(O)c(O)c1 (stereo unspecified) | · | -4 | · | 83* | · | -2 | 23
CCOC(=O)c1c(CSC(=N)N)n(C)c2cc(Br)c(OC(C)=O)cc12 | -1.4 | -7 | -8 | 23 | 4 | 12 | ·
Cc1cccc(Nc2nc(-c3ccccn3)cs2)n1 | 0.41 | -105 | -40 | 83* | -9 | 26 | 35*
Oc1ccc(-c2cn3c(n2)SCC3)cc1O | -0.0035 | 4 | -11 | 52* | 5 | 0 | 2
CC1(C)Cc2c(c(N3CCOCC3)nc3sc(C(=O)Nc4cccc(Cl)c4)c(N)c23)CO1 | · | -14 | · | 88* | 1 | 7 | 0
COc1ccc(CC(=O)O/N=C(\N)Cc2ccc(OC)cc2)cc1 | 0.64 | 11 | -14 | 3 | -1 | -1 | ·
CCOc1cc(CNCc2cccnc2)cc(Br)c1OCC(N)=O | · | 14 | · | 0 | 14 | -6 | ·
COc1ccc(OC)c(N=c2oc3c(OC)cccc3cc2C(=O)NCc2ccco2)c1 | · | 43 | · | 3 | 3 | 1 | ·
N#Cc1c(N)c(C(=O)c2ccccc2)n2c1CCC2 | 0.4 | 6 | 4 | 54* | -3 | 1 | 4
CS(=O)(=O)N1CCN(C(=O)c2cc(-c3cccnc3)nc3ccc(Cl)cc23)CC1 | -0.42 | -3 | -5 | -1 | -6 | -1 | ·
CC(=O)c1cccc(CN2CCC(C(=O)Nc3ccc(Oc4cccnc4)cc3)CC2)c1 | · | 28 | · | 0 | 2 | -4 | ·
COC(=O)C(Cc1ccccc1)OS(N)(=O)=O (stereo unspecified) | · | -1 | · | -1 | 0 | 1 | ·
O=C(Nc1scc(-c2ccc(Br)cc2)c1C(=O)O)c1ccccc1F | · | -5 | · | 56* | -1 | 5 | 5
CCOc1cc(/C=N/Nc2nc(C)cc(=O)[nH]2)ccc1O | · | 10 | · | 0 | -2 | -2 | ·
COc1ccccc1-n1c(=O)c(C#N)c(-c2ccc([N+](=O)[O-])cc2)c2cc(C(=O)c3cc(F)ccc3O)cnc21 | 2.9 | 13 | 0 | 2 | 4 | -4 | ·
CCOc1ccc2nc(SCC(=O)NCC3CCCO3)c(C#N)cc2c1 (stereo unspecified) | · | -14 | · | 1 | -16 | 3 | ·
Cc1nn(-c2cccc3cccnc23)c(=O)c2ccccc12 | -0.16 | 0 | -11 | 45* | -7 | 0 | -1
Cc1cc2c([nH]c3ccccc32)c2c1OC(C)(C)C=C2 | -0.48 | -172 | -15 | 3 | 14 | 4 | ·
Cc1sc2ncnc(SCC(=O)Nc3ccc(S(=O)(=O)N4CCOCC4)cc3)c2c1C | · | 37 | · | -2 | -8 | 2 | ·
